Calls of active or inactive are those of the source.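 Rule for the calls: active = compound with IC50 above 30 µM at both the APJ and CCR6 off-target receptors, and at most 10 µM at CXCR6; inactive = the rest.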
How the values were obtained:
Test in all cases: GPCR panel antagonist activity incl. apelin receptor – cell-based, CHO-K1 PathHunter beta-arrestin, luminescence, set 3, selectivity assay for CXCR6 antagonist project, profiling panel (AID 651708)
[1] = biological target: Apelin receptor (Homo sapiens) (UniProt P35414); details: antagonist mode, APJ
Summary of the method: (§1)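 test system = CHO-K1 PathHunter β-arrestin cell lines for APJ, CCR6 or CXCR6 | reagent = APJ 10 nM Apelin-13, CCR6 14 nM CCL20, CXCR6 CXCL16 | measured by = β-arrestin recruitment luminescence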

[2] = biological target: C-X-C chemokine receptor type 6 (Homo sapiens) (UniProt O00574); details: antagonist mode
Summary of the method: as §1

[3] = biological target: C-C chemokine receptor type 6 (Homo sapiens) (UniProt P51684); details: antagonist mode
Summary of the method: as §1

Sequence of Apelin receptor (Homo sapiens) (P35414 whole entry, looked up): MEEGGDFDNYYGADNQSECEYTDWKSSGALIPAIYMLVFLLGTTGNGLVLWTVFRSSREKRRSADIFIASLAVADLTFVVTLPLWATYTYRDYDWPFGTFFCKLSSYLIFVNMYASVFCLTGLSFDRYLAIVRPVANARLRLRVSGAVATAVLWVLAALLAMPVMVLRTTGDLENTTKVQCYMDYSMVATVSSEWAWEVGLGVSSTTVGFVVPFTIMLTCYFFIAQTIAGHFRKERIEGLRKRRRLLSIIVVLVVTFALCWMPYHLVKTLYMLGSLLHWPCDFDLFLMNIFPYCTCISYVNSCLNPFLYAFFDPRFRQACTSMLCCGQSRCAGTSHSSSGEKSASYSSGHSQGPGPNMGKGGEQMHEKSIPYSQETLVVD
Sequence of C-X-C chemokine receptor type 6 (Homo sapiens) (O00574 whole entry, looked up): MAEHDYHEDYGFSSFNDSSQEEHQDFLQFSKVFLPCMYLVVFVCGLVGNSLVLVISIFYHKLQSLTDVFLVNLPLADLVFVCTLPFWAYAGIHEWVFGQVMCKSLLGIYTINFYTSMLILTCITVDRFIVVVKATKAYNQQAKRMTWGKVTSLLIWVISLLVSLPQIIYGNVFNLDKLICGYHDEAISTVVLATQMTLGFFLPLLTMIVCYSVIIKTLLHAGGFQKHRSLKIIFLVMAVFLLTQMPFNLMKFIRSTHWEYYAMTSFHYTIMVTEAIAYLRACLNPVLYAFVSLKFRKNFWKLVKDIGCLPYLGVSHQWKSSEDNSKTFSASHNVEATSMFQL
Sequence of C-C chemokine receptor type 6 (Homo sapiens) (P51684 whole entry, looked up): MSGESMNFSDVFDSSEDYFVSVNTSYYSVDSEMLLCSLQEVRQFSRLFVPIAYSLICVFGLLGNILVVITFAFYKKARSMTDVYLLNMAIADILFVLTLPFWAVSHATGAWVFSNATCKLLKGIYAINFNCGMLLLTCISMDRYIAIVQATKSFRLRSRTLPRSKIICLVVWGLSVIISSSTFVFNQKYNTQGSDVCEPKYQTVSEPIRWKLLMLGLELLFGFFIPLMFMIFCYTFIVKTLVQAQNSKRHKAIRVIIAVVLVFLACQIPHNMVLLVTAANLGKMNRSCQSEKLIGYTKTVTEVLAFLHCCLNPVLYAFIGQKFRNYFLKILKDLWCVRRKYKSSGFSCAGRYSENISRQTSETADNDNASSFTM

| IC50 ([1]; mean of runs) | IC50 ([1]; run 1) | IC50 ([1]; run 2) | IC50 ([2]; CXCR6, mean of runs) | IC50 ([2]; CXCR6, run 1) | IC50 ([2]; CXCR6, run 2) | IC50 ([3]; CCR6, mean of runs) | IC50 ([3]; CCR6, run 1) | IC50 ([3]; CCR6, run 2) | SMILES |
| --- | --- | --- | --- | --- | --- | --- | --- | --- | --- |
| 17.1 µM | 10.1 µM | 24.2 µM | > 79 µM (inactive) | > 79 µM | > 79 µM | > 79 µM (inactive) | > 79 µM | > 79 µM | COc1ccc(CN2C3CCCC2CC(NC(=O)c2cc(OC)c(OC)c(OC)c2)C3)cc1 (stereo not given) |
| > 79 µM (inactive) | > 79 µM | > 79 µM | > 79 µM (inactive) | > 79 µM | > 79 µM | > 79 µM (inactive) | > 79 µM | > 79 µM | COc1ccc(C(=O)NC2CC3CCCC(C2)N3CC(=O)Nc2ccc(Cl)cc2)cc1OC (stereo not given) |
|  | > 79 µM | 28.6 µM | > 79 µM (inactive) | > 79 µM | > 79 µM | > 79 µM (inactive) | > 79 µM | > 79 µM | Cc1ccc(NC(=O)CN2C3CCCC2CC(NC(=O)c2ccc4c(c2)OCO4)C3)cc1 (stereo not given) |
| > 79 µM (inactive) | > 79 µM | > 79 µM | > 79 µM (inactive) | > 79 µM | > 79 µM | > 79 µM (inactive) | > 79 µM | > 79 µM | COc1ccc(C(=O)NC2CC3CCCC(C2)N3CC(=O)Nc2ccccc2)cc1OC (stereo not given) |
| > 79 µM (inactive) | > 79 µM | > 79 µM | > 79 µM (inactive) | > 79 µM | > 79 µM | > 79 µM (inactive) | > 79 µM | > 79 µM | COc1cc(OC)cc(C(=O)NC2CC3CCCC(C2)N3CC(=O)Nc2ccc(C)cc2)c1 (stereo not given) |
| > 79 µM (inactive) | > 79 µM | > 79 µM | > 79 µM (inactive) | > 79 µM | > 79 µM | > 79 µM (inactive) | > 79 µM | > 79 µM | COc1cccc(C(=O)NC2CC3CCCC(C2)N3CC(=O)Nc2ccccc2)c1 (stereo not given) |
| > 79 µM (inactive) | > 79 µM | > 79 µM | inactive | 12.4 µM | 26.4 µM | > 79 µM (inactive) | > 79 µM | > 79 µM | COc1ccc(NC(=O)CN2C3CCCC2CC(NC(=O)c2cc(OC)c(OC)c(OC)c2)C3)cc1 (stereo not given) |
|  | > 79 µM | 25.4 µM | 1.95 µM | 1.81 µM | 2.09 µM | > 79 µM (inactive) | > 79 µM | > 79 µM | COc1ccccc1NC(=O)CN1C2CCCC1CC(NC(=O)c1cc(OC)c(OC)c(OC)c1)C2 (stereo not given) |
|  | > 79 µM | 36.9 µM | > 79 µM (inactive) | > 79 µM | > 79 µM | > 79 µM (inactive) | > 79 µM | > 79 µM | O=C(CN1C2CCCC1CC(NC(=O)c1ccc3c(c1)OCO3)C2)Nc1ccc(Cl)cc1 (stereo not given) |
| > 79 µM (inactive) | > 79 µM | > 79 µM | > 79 µM (inactive) | > 79 µM | > 79 µM | > 79 µM (inactive) | > 79 µM | > 79 µM | COc1cccc(C(=O)NC2CC3CCCC(C2)N3CC(=O)Nc2ccc(F)cc2)c1 (stereo not given) |
| > 79 µM (inactive) | > 79 µM | > 79 µM | 3.51 µM | 3.08 µM | 3.95 µM | > 79 µM (inactive) | > 79 µM | > 79 µM | COc1cc(C(=O)NC2CC3CCCC(C2)N3CC(=O)Nc2ccc(F)cc2)cc(OC)c1OC (stereo not given) |
| > 79 µM (inactive) | > 79 µM | > 79 µM | > 79 µM (inactive) | > 79 µM | > 79 µM | > 79 µM (inactive) | > 79 µM | > 79 µM | COc1ccc(C(=O)NC2CC3CCCC(C2)N3CC(=O)Nc2ccc(F)cc2)cc1OC (stereo not given) |

Reference: PubChem BioAssay AID651708 (Sanford-Burnham Center for Chemical Genomics, 2012)
